According to PMC5599992 (Journal of Clinical Pharmacology, 2017):
“And” between values parts separate entries of the source, which are not always exact repeats. Equal entries are not always repeated. Where two headings read alike, the source gives them in different places.

Assays:
[1] = system: CLL/SLL; test: Best overall response in CLL/SLL subjects, phase 1b study AVL‐292‐003; type: in vivo, human
[2] = Population pharmacokinetic analysis of CC‐292; type: in vivo, human
Procedure, shortened: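 Data came from healthy volunteers (50, 100 or 200 mg or placebo orally QD for 7 days; intensive sampling predose to 24 h on days 1 and 7, troughs on days 3–6) and patients (sparse cycle 1–3 samples). Plasma was assayed by LC-MS/MS (LLOQ ≤0.5 ng/mL, labeled internal standard). The NONMEM FOCE-I 2-compartment model with first-order absorption and lag used ln-transformed data and separate residual error per population. There were 1000 bootstrap runs with 5th–95th percentile CIs.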

[3] = rats; ref data on file; cited from earlier work
[4] = system: CLL/SLL; test: Threshold analysis; type: in vivo, human; settings: threshold 300 ng/mL
[5] = system: CLL/SLL; test: Exposure‐response analysis; type: in vivo, human
Procedure, shortened: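 In relapsed/refractory CLL/SLL patients from the phase 1b study, log-transformed steady-state AUC came from noncompartmental analysis. ORR (CR, CRi or PR; updated iwCLL criteria) was modeled as responder vs nonresponder by logistic regression, first univariate, then multivariate with stepwise forward/backward covariate selection. Covariates were age, BSA, sex, race, QD vs BID regimen, CLcr, bilirubin, albumin, ALT and AST.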

[6] = system: CYP1A2; settings: ref data on file; cited from earlier work
[7] = monkeys; ref data on file; cited from earlier work
[8] = system: CYP3A4; settings: ref data on file; cited from earlier work
[9] = rats; ref data on file; cited from earlier work; remark: listed apart in the source
[10] = based on final population PK parameters

## C=CC(=O)Nc1cccc(Nc2nc(Nc3ccc(OCCOC)cc3)ncc2F)c1 [CC‐292]
[1]; 125 mg QD
  Best overall response: Complete response: 0 n (%)
  Best overall response: Partial response: 1 (33.3) n (%)
  Best overall response: Progression disease: 0 n (%)
  Best overall response: Stable disease: 2 (66.7) n (%)
  Overall response rate: 1 (33.3) n (%)
[1]; 250 mg QD
  Best overall response: Complete response: 0 n (%)
  Best overall response: Partial response: 0 n (%)
  Best overall response: Progression disease: 0 n (%)
  Best overall response: Stable disease: 1 (100) n (%)
  Overall response rate: 0 n (%)
[1]; 375 mg BID
  Best overall response: Complete response: 0 n (%)
  Best overall response: Partial response: 4 (66.7) n (%)
  Best overall response: Progression disease: 0 n (%)
  Best overall response: Stable disease: 2 (33.3) n (%)
  Overall response rate: 4 (66.7) n (%)
[1]; 400 mg QD
  Best overall response: Complete response: 0 n (%)
  Best overall response: Partial response: 1 (25.0) n (%)
  Best overall response: Progression disease: 0 n (%)
  Best overall response: Stable disease: 3 (75.0) n (%)
  Overall response rate: 1 (25.0) n (%)
[1]; 500 mg BID
  Best overall response: Complete response: 0 n (%)
  Best overall response: Partial response: 19 (61.3) n (%)
  Best overall response: Progression disease: 0 n (%)
  Best overall response: Stable disease: 12 (38.7) n (%)
  Overall response rate: 19 (61.3) n (%)
[1]; 625 mg QD
  Best overall response: Complete response: 0 n (%)
  Best overall response: Partial response: 0 n (%)
  Best overall response: Progression disease: 0 n (%)
  Best overall response: Stable disease: 1 (100) n (%)
  Overall response rate: 0 n (%)
[1]; 750 mg QD
  Best overall response: Complete response: 0 n (%)
  Best overall response: Partial response: 12 (41.4) n (%)
  Best overall response: Progression disease: 1 (3.4) n (%)
  Best overall response: Stable disease: 16 (55.2) n (%)
  Overall response rate: 12 (41.4) n (%)
[1]; 1000 mg QD
  Best overall response: Complete response: 0 n (%)
  Best overall response: Partial response: 4 (57.1) n (%)
  Best overall response: Progression disease: 0 n (%)
  Best overall response: Stable disease: 3 (42.9) n (%)
  Overall response rate: 4 (57.1) n (%)
[1]; Total, all cohorts
  Best overall response: Complete response: 0 n (%)
  Best overall response: Partial response: 41 (50.0) n (%)
  Best overall response: Progression disease: 1 (1.2) n (%)
  Best overall response: Stable disease: 40 (48.8) n (%)
  Overall response rate: 41 (50.0) n (%)
[2]; base model
  interindividual variability for V2/F: 88%
[2]; [10]
  distribution rate: 0.11 h⁻¹
  elimination rate: 0.85 h⁻¹
[2]; bootstrap N = 1000
  Alag1, Bootstrap Estimate (95%CI): 0.428 (0.414‐0.439) h
  CL/F, Bootstrap Estimate (95%CI): 131.9 (109.0‐166.6) L/h
  Effect of age on V2/F, Bootstrap Estimate (95%CI): 0.946 (0.592‐1.355)
  Interindividual variability ωV2/F: ωCL/F, Bootstrap Estimate (95%CI): 0.321 (0.198‐0.461)
  Interindividual variability ω^2 CL/F, Bootstrap Estimate (95%CI): 0.306 (0.202‐0.454)
  Interindividual variability ω^2 V2/F, Bootstrap Estimate (95%CI): 0.750 (0.526‐1.010)
  Q/F, Bootstrap Estimate (95%CI): 18.4 (15.3‐21.7) L/h
  V2/F, Bootstrap Estimate (95%CI): 156.4 (130.2‐187.8) L
  V3/F, Bootstrap Estimate (95%CI): 71.7 (61.4‐83.5) L
  ka, Bootstrap Estimate (95%CI): 0.97 (0.86‐1.11) h^−1
[2]; bootstrap N = 1000, healthy normal study subjects
  Residual variability HNP, Bootstrap Estimate (95%CI): 0.230 (0.180‐0.288)
[2]; bootstrap N = 1000, patients
  Residual variability Patients, Bootstrap Estimate (95%CI): 0.654 (0.537‐0.708)
[2]; both, human, plasma, oral
  Vd/F: 158 L
  clearance: 2230 mL/min
[2]; final model (age included)
  interindividual variability for V2/F: 86%
[2]; final population PK model
  Alag1, absorption lag time, Estimate: 0.427 h
  Interindividual variability ωV2/F: ωCL/F, Estimate: 0.328
  Interindividual variability ω^2 CL/F, Estimate: 0.317
  Interindividual variability ω^2 V2/F, Estimate: 0.755
  lower CL/F in female subjects compared to male subjects: 26%
[2]; final population PK model, healthy normal study subjects
  Residual variability HNP, Estimate: 0.234
[2]; final population PK model, oral, healthy subjects and patients
  ka, first‐order absorption rate constant, Estimate: 0.97 h⁻¹ and 0.974 h⁻¹
[2]; final population PK model, patients
  Residual variability Patients, Estimate: 0.659
[2]; final population PK model, power exponent
  Effect of age on V2/F, Estimate: 0.946
[2]; final population PK model, typical value for male subjects
  CL/F, apparent clearance, Estimate: 134 L/h and 134.0 L/h
[2]; in vivo
  CL/F relative to Q/F (Q/F lower than CL/F): 7.2 fold and ~7 fold
  differences in drug exposures between female and male subjects: below 26%
[3]
  CC‐292–derived radioactivity excreted in the bile: ~79 % of the dose
[4]; 375 mg BID
  duration/coverage at and above the threshold concentration: ~10.4 h
[4]; 750 mg QD
  duration/coverage at and above the threshold concentration: 6.6 h
[5]; first quartile of average AUC
  mean ORR: 35%
[5]; fourth quartile of average AUC
  mean ORR: 50.2%
[6]
  metabolism by CYP1A2: extensively metabolized
[7]
  extent of bioavailability: 11%
[8]
  metabolism by CYP3A4: extensively metabolized
[9]
  extent of bioavailability: 57%
